Only some compounds are listed: those with a hit (about 2.5% of all), similar ones and a draw of the others.
TCR-CD3 inh = blocks the human TCR-CD3 interaction. inhibition, % at 9.4 µM. 0.37% of 360,000 active. TAMRA-labeled TCR probe fluorescence, biochemical;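 further: recombinant mutant TCR 2C K166C tagged with TAMRA read by polarization; 0% = receptor in buffer alone and 100% = receptor with positive control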
SIAE inh = blocks human sialic acid acetylesterase; 0.69% of 370,000 active; inhibition, % at 9.66 µM; SIAE FP-Rh probe binding, fluorescence polarization;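 active means inhibition above a cutoff: mean of compounds within the control limits plus 3 SD of those, cut at about 17% in these data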;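 further: 0% = plate median of compound wells and 100% = probe without SIAE protein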
PRMT1 inh = inhibitors of human PRMT1 | recombinant PRMT1, activity-based probe fluorescence polarization | inhibition, % at 2.79 µM | 1.3% of 370,000 active | AID 652257;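 active means inhibition above about 21% made by adding two undisclosed values, limit read from the data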
mABHD4 FP = ABHD4 (mouse) inhibition, primary FP screen; purified mABHD4, FP-Rh probe fluorescence polarization; inhibition, % at 8.92 µM; 0.54% of 370,000 active; Q8VD66; AID 720543;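 active means inhibition exceeding the mean over every tested compound plus 3 SD, cut at about 30% in these data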;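 further: 0% = plate median of compound wells and 100% = S159A mutant with DMSO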
Target sequence (Q8VD66 whole entry, looked up): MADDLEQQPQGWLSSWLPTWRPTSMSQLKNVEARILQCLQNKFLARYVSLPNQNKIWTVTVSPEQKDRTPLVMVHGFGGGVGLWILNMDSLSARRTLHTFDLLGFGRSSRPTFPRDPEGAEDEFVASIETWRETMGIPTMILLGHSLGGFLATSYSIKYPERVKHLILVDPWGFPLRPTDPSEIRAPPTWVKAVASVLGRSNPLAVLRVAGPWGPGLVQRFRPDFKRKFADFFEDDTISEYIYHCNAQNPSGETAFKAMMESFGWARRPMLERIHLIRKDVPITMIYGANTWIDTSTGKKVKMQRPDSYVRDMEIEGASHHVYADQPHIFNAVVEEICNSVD
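Assay system: mABHD4 protein; medium: HEPES pH 7.0, NaCl, Pluronic buffer; dosing: 8.92 µM, single dose; schedule: 45 min + 60 min at 25 °C; signal: FP readout, ex 525 nm / em 598 nm; read-out: normalized percent inhibition of probe labeling; repeats: single replicate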
HTRA1 inh = HTRA1 (human) protease inhibition; 0.5% of 340,000 active; Q92743; inhibition, % at 5.96 µM; recombinant HTRA1, FP-rhodamine activity-based probe, fluorescence polarization; in the data active means inhibition above about 36%;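 further: 0% = enzyme with DMSO and 100% = wells lacking enzyme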
BSA TAMRA ctr = interferes with TAMRA-BSA probe, flagging TCR-CD3 hits; 10% of 1,200 active; inhibition, % at 9.4 µM; shares compounds with TCR-CD3 inh; TAMRA-labeled BSA probe fluorescence counterscreen; in the data active means inhibition above about 23%;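 further: 0% = buffer low control and 100% = reference high control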
TCR-CD3 inh conf = TCR-CD3 interaction inhibition, confirmation. TAMRA-labeled TCR probe fluorescence binding assay. inhibition, % at 9.4 µM. shares compounds with TCR-CD3 inh. 48% of 1,200 active
The depositor's hits bear a star; . = no result given. Unless noted, no stated cut-off is given here; in the data, active means inhibition above about 19%; inactive means the rest.

SMILES	TCR-CD3 inh	SIAE inh	PRMT1 inh	mABHD4 FP	HTRA1 inh	BSA TAMRA ctr	TCR-CD3 inh conf
CSCCC(NC(=O)c1ccccc1Cl)C(=O)NNC(=O)c1ccccc1O (stereo not given)	29*	5	-1	6	17	-4	18
CC1CCN(C(=O)c2[nH]cnc2C(=O)Nc2ccc(Cl)cc2)CC1	-7	3	3	-9	1	.	.
Cc1nn(CC(=O)NC(=O)NC2CCCC(C)C2C)c(=O)c(C#N)c1C (stereo not given)	24*	4	8	-6	-1	-4	-3
CCNc1ccc(C(=O)O)cc1N	23*	7	2	21	29	22	14
Cc1ccc(C(=O)Nc2cnc3ccccn3c2=O)cc1	25*	-6	-2	-8	5	-2	-3
NC(=O)[C@H]1CC2(CC(c3cccc(NC(=O)COc4ccc(Cl)cc4)c3)=NO2)CN1C(=O)C(c1ccccc1)c1ccccc1 (stereo not given in full)	32*	-82	-3	-75	-90	4	23*
COc1ccccc1NS(=O)(=O)c1cc(NC(=O)c2sccc2C)ccc1N1CCOCC1	-7	-24	4	-15	-39	.	.
NS(=O)(=O)c1ccc(NC(=O)/C=C/c2cn(-c3ccccc3)nc2-c2cccc(Cl)c2)cc1	24*	-230	-6	-46	-98	17	27*
COc1ccccc1CNC(=O)C1CCCN(S(=O)(=O)c2cccs2)C1 (stereo not given)	3	-9	4	3	4	.	.
O=C(N/N=C/c1ccc(Cl)cc1Cl)c1cccc(N2CCCC2=O)c1	2	-8	-5	-4	-1	.	.
Cc1cc(C)cc(C(N)=Nc2cccc(C#N)c2)c1	1	-2	-1	-5	-17	.	.
O=C(COC(=O)c1cc(-c2cccs2)nn1-c1ccccc1)Nc1ccc(Cl)c([N+](=O)[O-])c1	45*	-62	0	-19	-39	-12	-5
Cc1ccc(C(C)C)c(OCc2ccc(C(=O)N/N=C/c3ccc(O)cc3O)cc2)c1	26*	-14	4	-29	26	-18	22*
COC(=O)C(C)Oc1ccc(Cc2ncc(C(F)(F)F)cc2Cl)cc1 (stereo not given)	-4	-4	3	2	-3	.	.
Cc1cc(NC(=O)c2ccccc2C)n(-c2cccc(F)c2)n1	-3	-1	2	-7	-3	.	.
COc1ccc(C(=O)NNC(=O)COc2ccc(Cl)cc2)c(OC)c1	25*	10	-3	-1	17	-20	24*
COc1ccc(-c2cc(CNc3nc4cc(-c5ccccc5C)sc4c(=O)n3C)on2)cc1	30*	-51	1	-20	.	8	12
CC1(C)c2ccccc2N2CCC(=O)NC21/C=C/c1ccco1 (stereo not given)	19*	-5	20	-9	9	3	8
CN(C)c1ccc(CN(C(=O)/C=C/c2ccco2)C2CCS(=O)(=O)C2)cc1 (stereo not given)	2	10	3	4	.	.	.
Cc1ccc(C(=O)O)cc1[N+](=O)[O-]	15	-5	1	-3	-1	.	.
O=c1c(-c2c(O)cc(O)c3c(=O)cc(-c4ccc(O)cc4)oc23)c(-c2ccc(O)cc2)oc2cc(O)cc(O)c12	31*	-36	5	-71	12	-2	23*
CCOC(=O)Cn1c(=NC(=O)c2cc(-c3cccs3)nc3ccccc23)sc2cc(S(N)(=O)=O)ccc21	38*	-18	-2	-27	-53	4	21*
COc1cc(OC)cc(C(=O)NNC(=O)c2cc3ccccc3cc2O)c1	26*	10	-1	-8	9	-11	19
O=c1c2ccccc2[nH]c2ccc(F)cc12	7	-4	1	1	-5	.	.
COC(=O)[C@]1(CC(C)C)NC=C(C(=O)c2ccccc2)[C@@H]1c1cccc(C(F)(F)F)c1	0	-1	-2	-4	.	.	.
SMILES	TCR-CD3 inh	SIAE inh	PRMT1 inh	mABHD4 FP	HTRA1 inh	BSA TAMRA ctr	TCR-CD3 inh conf
O=C(COC(=O)c1ccccc1O)Nc1cc([N+](=O)[O-])ccc1Cl	-6	0	2	-1	0	.	.
COc1cc(OCc2ccc(C)cc2)ccc1CNC[C@H]1O[C@@H](n2cnc(C(N)=O)n2)[C@H](O)[C@@H]1O	9	-14	-6	-8	5	.	.
CC(C)Oc1ccc(C(=O)CCN2CCOCC2)cc1	3	1	10	9	1	.	.
NC(=O)[C@@H]1CC2(CC(c3cccc(NC(=O)CC(c4ccccc4)c4ccccc4)c3)=NO2)CN1C(=O)c1ccc(Cl)cc1 (stereo not given in full)	35*	-69	-1	-76	-109	8	20*
CC(=O)N(c1ccccc1C)C1CCCC1	0	-7	0	4	3	.	.
COc1ccc(C(=O)NNC(=S)NC(=O)c2cccnc2)cc1	38*	8	-2	8	-2	1	37*
O=C(NNC(=O)c1ccccc1F)c1cccc(-n2cccc2)c1	22*	-3	4	2	4	0	26*
CNC(=S)NNC(=O)c1cccn(Cc2ccc(Cl)cc2Cl)c1=O	27*	2	-3	6	.	-4	26*
COc1ccc(NS(=O)(=O)c2cccc(C(=O)NNC(=O)c3ccccc3O)c2)cc1	28*	-2	2	16	20	-16	16
O=C(N/N=C/c1cccc([N+](=O)[O-])c1O)C(O)(c1ccccc1)c1ccccc1	28*	1	4	12	11	-12	26*
COc1ccc(/C(C)=N/Nc2cccc(C(=O)O)c2)cc1OC	9	3	2	9	-4	.	.
NC(=O)[C@@H]1CC2(CC(c3cccc(NC(=O)COc4ccc(Cl)cc4)c3)=NO2)CN1C(=O)COc1ccc(Cl)cc1 (stereo not given in full)	27*	-60	0	-38	-78	13	24*
O=C(c1ccc(-c2cccc([N+](=O)[O-])c2)o1)N1CCN(c2ccc([N+](=O)[O-])cc2)CC1	3	3	3	4	-6	.	.
CNC(=S)NNC(=O)c1oc2nc(-c3ccccc3)cc(C)c2c1N	29*	-2	18	12	23	-1	18
CCOC(=O)N1CCC(NC(=O)c2csc3c2CCCC3)CC1	-2	-4	1	-1	5	.	.
CCN(CC)C(=O)CC[C@@H]1CC[C@]2(CCCN(Cc3cccnc3)C2)O1	.	0	-2	7	.	.	.
O=c1c2c(-c3ccc(Cl)cc3)csc2ncn1/N=C/c1cccc([N+](=O)[O-])c1O	30*	7	2	7	11	-11	29*
O=C(NC1CCN(Cc2ccc3ccccc3c2)CC1)c1ccccc1	6	-5	3	-2	6	.	.
O=C(O)c1ccc2nc(-c3ccccc3)c(-c3ccccc3)nc2c1	4	-7	0	-15	3	.	.
O=c1[nH]cnc(O)c1C(c1cccc([N+](=O)[O-])c1)c1c(O)nc[nH]c1=O	-6	2	-1	5	4	.	.

High-throughput results from PubChem BioAssay.
